A short description of assay [1]: (§1) Antiproliferative activity against human A375P cells assessed as growth inhibition after 24 hrs by MTT assay. It counts as functional. The method in brief: (§2)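 A375P cells kept in DMEM with 10% FBS and 1% penicillin/streptomycin at 37 °C under 5% CO2. Cells lifted with 0.05% trypsin–0.02% EDTA, seeded at 5 × 10^3 cells/well and left 24 h before dosing. Test compounds given as a 3-fold serial dilution over 12 points. Viability read by MTT reduction, absorbance at 590 nm.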
(In general: Tetrazolium assays rely on reduction of a dye to a coloured formazan, in cell work by metabolically active cells.)

Assay [2] concerns HS27. Kind of assay: Antiproliferative activity against human HS27 cells assessed as growth inhibition after 24 hrs by MTT assay. As to conditions: HS27, 24 h. It is filed as functional.
In assay [3] the target is T1, RAF proto-oncogene serine/threonine-protein kinase (Homo sapiens, UniProt P04049). Kind of assay: Inhibition of C-Raf assessed as [33P]gamma-ATP incorporation into substrate after 40 mins by scintillation counting. The method in brief: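 Human C-RAF (5–10 mU) in 25 mM Tris pH 7.5, 0.02 mM EGTA, 10 mM Mg acetate, with 0.66 mg/mL myelin basic protein as substrate and [γ-33P]ATP. Reaction started by adding the Mg-ATP mix and run 40 min at room temperature. Stopped with 3% phosphoric acid, spotted on P30 filtermat, washed in 75 mM phosphoric acid and methanol, then scintillation counted.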

Assay [4] relates to Serine/threonine-protein kinase B-raf (Homo sapiens), P15056 [V600E]. Kind of assay: Inhibition of B-Raf V600E mutant.
Assay [5] deals with T2, Serine/threonine-protein kinase mTOR (Homo sapiens, UniProt P42345). Kind of assay: inhibition of mTOR.
The test system of assay [6] is A375P. The description is as §1. It counts as functional. The method in brief:
as §2

Assay [7] addresses T3, Serine/threonine-protein kinase PLK1 (Homo sapiens, UniProt P53350). Kind of assay: inhibition of PLK1 at 10 uM.
For assay [8], the target named is Receptor-type tyrosine-protein kinase FLT3 (Homo sapiens, UniProt P36888). Kind of assay: inhibition of FLT3.
The target of assay [9] is T4, Dual specificity mitogen-activated protein kinase kinase 1 (Homo sapiens, UniProt Q02750). As to the kind of experiment: inhibition of MEK1 at 10 uM.
The target in assay [10] is Cyclin-dependent kinase 1/cyclin B (Homo sapiens, UniProt P06493). As to the kind of experiment: Inhibition of CDK1/cyclin B. It is filed as protein-complex assay.
Assay [11] deals with T5, Tyrosine-protein kinase SYK (Homo sapiens, UniProt P43405). Kind of assay: inhibition of SYK at 10 uM.
For assay [12], the target named is Receptor-type tyrosine-protein kinase FLT3 (Homo sapiens) (UniProt P36888). Conditions: 10 uM.
For assay [13], the target named is T6, BDNF/NT-3 growth factors receptor (Homo sapiens, UniProt Q16620). As to the kind of experiment: inhibition of TRKB at 10 uM.
The target of assay [14] is T7, Hepatocyte growth factor receptor (Homo sapiens, UniProt P08581). As to conditions: 10 uM.
Assay [15] has as its target Aurora kinase A (Homo sapiens, UniProt O14965). Kind of assay: Inhibition of Aurora A kinase.
Assay [16] has as its target T6, BDNF/NT-3 growth factors receptor. As to the kind of experiment: inhibition of TRKB.
Assay [17] has as its target T8, Proto-oncogene tyrosine-protein kinase ROS (Homo sapiens, UniProt P08922). Kind of assay: inhibition of ROS.
The target in assay [18] is T9, Vascular endothelial growth factor receptor 2 (Homo sapiens, UniProt P35968). As to the kind of experiment: inhibition of KDR at 10 uM.
Assay [19] addresses T10, Mitogen-activated protein kinase 1 (Homo sapiens, UniProt P28482). Kind of assay: Inhibition of ERK2 at 10 uM.
The target of assay [20] is Cyclin-dependent kinase 2/cyclin E (Homo sapiens) (UniProt P24864+P24941+O96020). As to the kind of experiment: Inhibition of CDK2/cyclin E at 10 uM. It counts as protein-complex assay.
Assay [21] deals with T10, Mitogen-activated protein kinase 1. As to the kind of experiment: Inhibition of ERK2.
Assay [22] relates to RAC-alpha serine/threonine-protein kinase (Homo sapiens), P31749 [S473D]. As to the kind of experiment: Inhibition of AKT1 PH S473D mutant at 10 uM.
Assay [23] has as its target T11, Mitogen-activated protein kinase 8 (Homo sapiens, UniProt P45983). Kind of assay: inhibition of JNK1a1 at 10 uM.
Assay [24] deals with T4, Dual specificity mitogen-activated protein kinase kinase 1. Kind of assay: inhibition of MEK1.
The target in assay [25] is T12, Ribosomal protein S6 kinase beta-1 (Homo sapiens, UniProt P23443). Kind of assay: inhibition of p70S6K.
The target of assay [26] is Cyclin-dependent kinase 1/cyclin B (Homo sapiens) (UniProt P06493+P14635+Q8WWL7+O95067). Kind of assay: Inhibition of CDK1/cyclin B at 10 uM. It counts as protein-complex assay.
Assay [27] deals with T13, Mitogen-activated protein kinase 10 (Homo sapiens, UniProt P53779). Kind of assay: inhibition of JNK3.
Assay [28] addresses T5, Tyrosine-protein kinase SYK. Kind of assay: inhibition of SYK.
Assay [29] concerns the target T1, RAF proto-oncogene serine/threonine-protein kinase. As to the kind of experiment: inhibition of RAF1 assessed as [33P]gamma-ATP incorporation into substrate at 10 uM after 40 mins by scintillation counting.
For assay [30], the target named is ALK tyrosine kinase receptor (Homo sapiens) (UniProt Q9UM73). Conditions: 10 uM.
Assay [31] in a line: inhibition of PKA.
Assay [32] addresses T14, Macrophage-stimulating protein receptor (Homo sapiens, UniProt Q04912). Kind of assay: inhibition of RON.
Assay [33] in a line: inhibition of PKA at 10 uM.
The target in assay [34] is T13, Mitogen-activated protein kinase 10. As to conditions: 10 uM.
The target in assay [35] is T15, Glycogen synthase kinase-3 beta (Homo sapiens, UniProt P49841). As to the kind of experiment: inhibition of GSK3-beta at 10 uM.
Assay [36] addresses T16, Proto-oncogene tyrosine-protein kinase Src (Homo sapiens, UniProt P12931). As to conditions: 10 uM.
Assay [37] deals with T11, Mitogen-activated protein kinase 8. As to the kind of experiment: inhibition of JNK1a1. Conditions: concentration not given here.
The subject of assay [38] is Serine/threonine-protein kinase B-raf (Homo sapiens), P15056 [V600E]. Kind of assay: Inhibition of b-Raf V599E mutant at 10 uM.
Assay [39] concerns the target T8, Proto-oncogene tyrosine-protein kinase ROS. Kind of assay: inhibition of ROS at 10 uM.
Assay [40] addresses T9, Vascular endothelial growth factor receptor 2. As to the kind of experiment: inhibition of KDR.
Assay [41] has as its target T17, Fibroblast growth factor receptor 3 (Homo sapiens, UniProt P22607). Conditions: 10 uM.
Assay [42] deals with T2, Serine/threonine-protein kinase mTOR. Kind of assay: inhibition of mTOR at 10 uM.
Assay [43] addresses T14, Macrophage-stimulating protein receptor. As to the kind of experiment: inhibition of RON at 10 uM.
Assay [44] concerns the target Cyclin-dependent kinase 2/cyclin E (Homo sapiens, UniProt P24941). Kind of assay: Inhibition of CDK2/cyclin E. It counts as protein-complex assay.
For assay [45], the target named is Tyrosine-protein kinase JAK3 (Homo sapiens) (UniProt P52333). As to the kind of experiment: inhibition of JAK3 at 10 uM.
For assay [46], the target named is Focal adhesion kinase 1 (Homo sapiens) (UniProt Q05397). Kind of assay: Inhibition of FAK at 10 uM.
Assay [47] deals with T3, Serine/threonine-protein kinase PLK1. As to the kind of experiment: inhibition of PLK1.
The target of assay [48] is T12, Ribosomal protein S6 kinase beta-1. As to the kind of experiment: inhibition of p70S6K at 10 uM.
Assay [49] concerns the target T17, Fibroblast growth factor receptor 3. As to the kind of experiment: inhibition of FGFR3.
Assay [50] addresses T15, Glycogen synthase kinase-3 beta. Kind of assay: inhibition of GSK3-beta.
For assay [51], the target named is T16, Proto-oncogene tyrosine-protein kinase Src. As to the kind of experiment: Inhibition of c-Src.
The target of assay [52] is Aurora kinase A (Homo sapiens) (UniProt O14965). Kind of assay: Inhibition of Aurora A kinase at 10 uM.
Assay [53] deals with T7, Hepatocyte growth factor receptor. Kind of assay: Inhibition of c-MET.
The target of assay [54] is Insulin-like growth factor 1 receptor (Homo sapiens) (UniProt P08069). Kind of assay: inhibition of IGF-1R at 10 uM.

Calls of active or inactive are those of the source. The rule behind the calls is not given here.

T1 sequence (P04049 whole entry): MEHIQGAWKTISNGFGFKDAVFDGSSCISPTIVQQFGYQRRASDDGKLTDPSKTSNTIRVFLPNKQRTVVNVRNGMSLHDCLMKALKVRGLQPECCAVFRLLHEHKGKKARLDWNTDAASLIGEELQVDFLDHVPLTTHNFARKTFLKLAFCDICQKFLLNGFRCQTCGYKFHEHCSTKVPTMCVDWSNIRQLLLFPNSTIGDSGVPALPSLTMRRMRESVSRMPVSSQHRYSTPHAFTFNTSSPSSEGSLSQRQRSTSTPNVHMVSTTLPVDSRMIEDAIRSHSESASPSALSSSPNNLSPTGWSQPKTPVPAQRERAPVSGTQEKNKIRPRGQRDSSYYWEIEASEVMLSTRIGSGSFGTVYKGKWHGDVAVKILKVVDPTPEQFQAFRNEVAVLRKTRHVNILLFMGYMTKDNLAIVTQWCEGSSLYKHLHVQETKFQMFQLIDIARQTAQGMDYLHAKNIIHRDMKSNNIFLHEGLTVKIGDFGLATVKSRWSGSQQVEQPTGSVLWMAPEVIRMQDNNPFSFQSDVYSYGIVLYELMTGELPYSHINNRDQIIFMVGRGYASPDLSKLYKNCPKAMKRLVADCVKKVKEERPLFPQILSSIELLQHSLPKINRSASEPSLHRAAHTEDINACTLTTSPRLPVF
Serine/threonine-protein kinase B-raf (Homo sapiens), P15056 [V600E], sequence (P15056 whole entry V600E): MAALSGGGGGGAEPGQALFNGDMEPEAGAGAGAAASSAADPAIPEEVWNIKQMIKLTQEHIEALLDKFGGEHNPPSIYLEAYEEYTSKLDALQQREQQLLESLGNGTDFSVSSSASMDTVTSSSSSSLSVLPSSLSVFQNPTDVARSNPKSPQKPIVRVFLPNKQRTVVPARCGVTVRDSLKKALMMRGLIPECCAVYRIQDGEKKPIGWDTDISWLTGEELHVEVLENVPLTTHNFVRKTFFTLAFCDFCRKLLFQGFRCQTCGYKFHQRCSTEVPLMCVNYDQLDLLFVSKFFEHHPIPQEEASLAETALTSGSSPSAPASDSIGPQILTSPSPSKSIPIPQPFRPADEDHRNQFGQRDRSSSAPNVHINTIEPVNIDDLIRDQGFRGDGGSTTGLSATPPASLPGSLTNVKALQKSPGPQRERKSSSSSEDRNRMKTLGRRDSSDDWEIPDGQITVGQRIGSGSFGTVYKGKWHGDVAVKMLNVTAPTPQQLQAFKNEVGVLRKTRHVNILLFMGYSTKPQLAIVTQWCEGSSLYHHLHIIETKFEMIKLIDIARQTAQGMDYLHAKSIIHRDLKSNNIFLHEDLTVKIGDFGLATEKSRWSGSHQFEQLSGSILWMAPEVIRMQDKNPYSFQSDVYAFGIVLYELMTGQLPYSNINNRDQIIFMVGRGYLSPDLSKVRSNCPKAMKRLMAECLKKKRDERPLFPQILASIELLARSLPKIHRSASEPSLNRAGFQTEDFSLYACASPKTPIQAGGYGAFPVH
T8 sequence (P08922 whole entry): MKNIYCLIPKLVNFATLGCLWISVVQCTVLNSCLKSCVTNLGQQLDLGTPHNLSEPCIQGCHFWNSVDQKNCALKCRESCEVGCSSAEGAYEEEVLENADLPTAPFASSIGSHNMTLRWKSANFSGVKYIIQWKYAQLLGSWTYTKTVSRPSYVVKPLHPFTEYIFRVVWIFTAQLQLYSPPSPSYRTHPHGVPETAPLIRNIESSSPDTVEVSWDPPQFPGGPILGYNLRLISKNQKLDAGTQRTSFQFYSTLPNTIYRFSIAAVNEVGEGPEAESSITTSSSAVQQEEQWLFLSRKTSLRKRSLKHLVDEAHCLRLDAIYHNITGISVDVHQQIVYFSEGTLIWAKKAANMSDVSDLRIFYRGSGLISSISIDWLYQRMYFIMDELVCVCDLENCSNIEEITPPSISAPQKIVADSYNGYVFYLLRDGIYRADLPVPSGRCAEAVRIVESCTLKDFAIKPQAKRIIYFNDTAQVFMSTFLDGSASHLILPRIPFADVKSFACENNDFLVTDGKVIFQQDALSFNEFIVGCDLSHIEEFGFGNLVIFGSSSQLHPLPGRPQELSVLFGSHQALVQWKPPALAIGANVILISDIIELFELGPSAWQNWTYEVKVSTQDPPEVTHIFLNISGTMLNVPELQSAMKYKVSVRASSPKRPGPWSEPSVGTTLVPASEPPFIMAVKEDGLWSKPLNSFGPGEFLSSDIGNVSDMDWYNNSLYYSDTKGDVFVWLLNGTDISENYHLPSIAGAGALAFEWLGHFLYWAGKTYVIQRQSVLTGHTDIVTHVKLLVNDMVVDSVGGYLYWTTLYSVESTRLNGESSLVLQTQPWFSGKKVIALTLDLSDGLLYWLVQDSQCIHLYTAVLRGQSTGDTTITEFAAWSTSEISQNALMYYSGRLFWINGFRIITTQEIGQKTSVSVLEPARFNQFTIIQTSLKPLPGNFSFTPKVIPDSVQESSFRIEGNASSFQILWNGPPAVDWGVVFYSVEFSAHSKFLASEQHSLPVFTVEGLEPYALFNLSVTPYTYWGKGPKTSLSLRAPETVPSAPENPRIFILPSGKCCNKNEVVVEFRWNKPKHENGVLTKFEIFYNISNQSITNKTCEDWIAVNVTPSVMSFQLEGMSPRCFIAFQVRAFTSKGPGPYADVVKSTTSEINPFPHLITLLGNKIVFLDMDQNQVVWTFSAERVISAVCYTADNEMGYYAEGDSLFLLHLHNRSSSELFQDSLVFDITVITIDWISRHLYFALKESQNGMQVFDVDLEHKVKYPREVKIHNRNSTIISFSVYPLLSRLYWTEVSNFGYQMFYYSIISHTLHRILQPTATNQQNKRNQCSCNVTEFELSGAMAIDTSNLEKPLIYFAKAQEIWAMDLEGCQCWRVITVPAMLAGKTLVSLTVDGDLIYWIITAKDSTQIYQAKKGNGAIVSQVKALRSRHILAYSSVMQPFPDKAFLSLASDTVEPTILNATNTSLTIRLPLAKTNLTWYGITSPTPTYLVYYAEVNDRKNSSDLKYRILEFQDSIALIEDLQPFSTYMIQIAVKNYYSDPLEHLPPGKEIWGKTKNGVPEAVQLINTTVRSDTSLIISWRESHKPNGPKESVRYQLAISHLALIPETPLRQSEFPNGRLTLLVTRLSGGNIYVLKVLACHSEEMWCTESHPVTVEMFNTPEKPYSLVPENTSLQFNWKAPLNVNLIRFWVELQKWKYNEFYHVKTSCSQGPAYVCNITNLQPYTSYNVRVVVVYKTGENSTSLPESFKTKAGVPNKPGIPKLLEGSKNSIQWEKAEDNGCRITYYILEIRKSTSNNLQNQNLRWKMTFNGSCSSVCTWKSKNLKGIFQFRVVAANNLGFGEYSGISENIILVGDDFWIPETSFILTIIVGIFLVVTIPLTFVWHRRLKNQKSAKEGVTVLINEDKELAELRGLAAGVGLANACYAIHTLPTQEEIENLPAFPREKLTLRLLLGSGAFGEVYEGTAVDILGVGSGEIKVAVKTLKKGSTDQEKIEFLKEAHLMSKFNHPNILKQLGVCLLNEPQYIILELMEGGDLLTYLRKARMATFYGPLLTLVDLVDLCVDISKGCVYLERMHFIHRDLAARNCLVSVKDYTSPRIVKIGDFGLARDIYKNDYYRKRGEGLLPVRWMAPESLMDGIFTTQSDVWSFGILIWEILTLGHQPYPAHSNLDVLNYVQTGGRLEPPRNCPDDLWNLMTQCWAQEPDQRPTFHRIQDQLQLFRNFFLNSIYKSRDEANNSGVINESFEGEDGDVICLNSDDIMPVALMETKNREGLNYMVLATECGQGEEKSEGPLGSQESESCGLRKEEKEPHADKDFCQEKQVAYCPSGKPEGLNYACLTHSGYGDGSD
T16 sequence (P12931 2-536 limits assumed): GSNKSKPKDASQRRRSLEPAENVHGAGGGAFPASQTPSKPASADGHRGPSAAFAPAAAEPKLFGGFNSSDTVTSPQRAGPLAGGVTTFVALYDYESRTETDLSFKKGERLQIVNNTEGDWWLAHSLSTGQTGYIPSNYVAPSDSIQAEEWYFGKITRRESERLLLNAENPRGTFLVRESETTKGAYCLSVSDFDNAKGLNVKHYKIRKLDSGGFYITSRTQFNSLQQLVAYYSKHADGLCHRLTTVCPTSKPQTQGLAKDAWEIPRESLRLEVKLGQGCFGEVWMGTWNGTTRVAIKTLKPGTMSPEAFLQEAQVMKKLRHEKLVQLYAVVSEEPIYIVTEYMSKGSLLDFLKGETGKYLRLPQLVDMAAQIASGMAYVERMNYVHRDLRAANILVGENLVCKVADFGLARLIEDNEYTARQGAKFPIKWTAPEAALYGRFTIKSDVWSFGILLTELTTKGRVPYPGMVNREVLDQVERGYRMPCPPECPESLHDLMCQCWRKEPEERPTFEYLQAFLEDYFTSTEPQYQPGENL
T11 sequence (P45983 whole entry): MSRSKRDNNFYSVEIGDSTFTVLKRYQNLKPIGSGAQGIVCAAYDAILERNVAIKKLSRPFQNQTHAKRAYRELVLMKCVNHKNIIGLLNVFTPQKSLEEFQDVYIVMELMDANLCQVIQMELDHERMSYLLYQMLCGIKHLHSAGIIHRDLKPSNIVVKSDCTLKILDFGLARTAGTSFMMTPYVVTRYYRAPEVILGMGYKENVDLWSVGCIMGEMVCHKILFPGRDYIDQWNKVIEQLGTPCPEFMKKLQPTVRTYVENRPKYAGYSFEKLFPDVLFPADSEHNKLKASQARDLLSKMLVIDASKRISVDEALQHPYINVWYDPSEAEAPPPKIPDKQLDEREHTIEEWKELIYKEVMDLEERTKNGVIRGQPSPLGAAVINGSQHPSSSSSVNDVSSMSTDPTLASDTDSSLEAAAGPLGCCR
T10 sequence (P28482 whole entry): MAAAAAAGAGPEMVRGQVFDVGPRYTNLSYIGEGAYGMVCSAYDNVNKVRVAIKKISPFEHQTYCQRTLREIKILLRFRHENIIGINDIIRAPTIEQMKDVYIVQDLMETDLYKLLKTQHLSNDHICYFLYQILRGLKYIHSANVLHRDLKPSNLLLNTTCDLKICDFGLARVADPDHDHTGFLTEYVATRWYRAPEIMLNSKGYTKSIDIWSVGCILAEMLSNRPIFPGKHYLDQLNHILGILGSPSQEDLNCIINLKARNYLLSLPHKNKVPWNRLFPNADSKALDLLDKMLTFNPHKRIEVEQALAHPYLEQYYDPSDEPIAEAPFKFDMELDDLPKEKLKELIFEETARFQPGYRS

For `COc1ccc(Cn2ncc(NC(=O)c3ccc(NC(=O)Nc4ccc(Cl)c(C(F)(F)F)c4)cc3C)c2N)cc1`, the GI50 was 33200 nM in assay [1] and greater than 30000 nM in [2]. The IC50 in assay [3] amounted to 8320 nM. The inhibition entry in assay [4] was “inactive”.

In turn, `O=C1Nc2ccc(I)cc2C1=Cc1cc(Br)c(O)c(Br)c1` yielded an IC50 in assay [4] of 3.86 nM.

In assay [5], `O=c1cc(N2CCOCC2)oc2c(-c3ccccc3)cccc12` [LY-294002] displayed an IC50 of 3020 nM.

Regarding `COc1ccc(Cn2ncc(NC(=O)c3cc(NC(=O)c4ncc(-c5ccncc5)s4)ccc3C)c2N)cc1`, the GI50 result in assay [6] is “inactive”. The GI50 in assay [2] is greater than 30000 nM.

Turning to `COc1ccc(Cn2ncc(NC(=O)c3cc(NC(=O)c4cc(N5CCN(C)CC5)cc(C(F)(F)F)c4)ccc3C)c2N)cc1`, the GI50 in assay [1] was 4510 nM; in assay [2], greater than 30000 nM. Moreover, in assay [3], the IC50 came out at 240 nM. Further, the inhibition entry in assay [4] is “inactive”.

On to `COc1ccc(Cn2ncc(NC(=O)c3ccc(NC(=O)Nc4ccc(Cl)cc4)cc3C)c2N)cc1`, for which, in assay [6], the GI50 result was “inactive”. In assay [2], the GI50 was greater than 30000 nM.

Regarding `COc1ccc(Cn2ncc(NC(=O)c3cc(NC(=O)Nc4ccc(C(F)(F)F)cc4C(F)(F)F)ccc3C)c2N)cc1`, the GI50 entry in assay [6] is “inactive”. Also, the GI50 in assay [2] is greater than 30000 nM.

Consider `COc1ccc(Cn2ncc(NC(=O)c3cc(NC(=O)Nc4cc(C)no4)ccc3C)c2N)cc1`, for which the GI50 result in assay [6] is “inactive”. In addition, the GI50 in [2] is greater than 30000 nM.

`COc1ccc(Cn2ncc(NC(=O)c3cc(NC(=O)Nc4ccc(Cl)c(C(F)(F)F)c4)ccc3C)c2N)cc1`: the inhibition in assay [7] was determined as 6.3%; in [9] it was 0%; in assay [11], 0%; in assay [12] it was 13%; in assay [13] it was 6.6%; in assay [14] it was 13%. Moreover, the inhibition was 0% in [18]; 0% in [19]; 0% in assay [20]; 3.7% in [22]; 0% in [26]; 100% in assay [29]. Besides, the inhibition in assay [30] worked out at 7.7%; in [33], 0%; in assay [34], 13%; in [35], 1.4%; in [36], 16%; in assay [37], 7.1%. Also, the inhibition in assay [38] was 97%; in assay [39], 0%; in [41], 0.1%; in assay [42] it was 1.2%; in [43], 0%; in assay [45] it was 0%. For the same compound, the inhibition in assay [46] was 1.5%; in assay [48] it was 0%; in assay [52] it was 0%; in assay [54], 0.7%. Also, the IC50 in assay [8] is less than 1 nM; in assay [10] it was 3.2 nM; in [15], less than 1 nM; in assay [16], less than 1 nM; in [17], less than 1 nM; in [21] it was 11400 nM. Moreover, the IC50 in [23] was 1590 nM; in assay [24] it was 18.2 nM; in assay [25], less than 1 nM; in [27], greater than 20000 nM; in assay [28], less than 1 nM; in assay [31], less than 1 nM. Further, the IC50 in assay [32] was 277 nM; in assay [40], 9.42 nM; in [44], 2.13 nM; in assay [47] it was 167 nM; in [49], 21.5 nM; in [50], 2.73 nM. The IC50 in assay [51] was 4.79 nM; in [53] it was 193 nM. Moreover, the GI50 was 270 nM in [1] and greater than 30000 nM in [2].

Take `COc1ccc(Cn2ncc(NC(=O)c3cc(NC(=O)c4ccnc(Cl)c4)ccc3C)c2N)cc1`: in assay [6], the GI50 result is “inactive”. Besides, the GI50 in assay [2] was greater than 30000 nM.

Turning to `COc1ccc(Cn2ncc(NC(=O)c3cc(NC(=O)Nc4c(Cl)cccc4Cl)ccc3C)c2N)cc1`, in assay [6], the GI50 result was “inactive”. For the same compound, in assay [2], the GI50 is greater than 30000 nM.

For `COc1ccc(Cn2ncc(NC(=O)c3ccc(NC(=O)Nc4nccc(C(F)(F)F)n4)cc3C)c2N)cc1`, the GI50 result in [6] is “inactive”. Further, the GI50 in assay [2] is greater than 30000 nM.

For `COc1ccc(Cn2ncc(NC(=O)c3cc(NC(=O)NC4CCCCC4)ccc3C)c2N)cc1`, the GI50 result in [6] was “inactive”. In assay [2], the GI50 was greater than 30000 nM.

For the compound `COc1ccc(Cn2ncc(NC(=O)c3cc(NC(=O)c4cccc(C(F)(F)F)c4)ccc3C)c2N)cc1`, the GI50 was 5530 nM in assay [1] and greater than 30000 nM in assay [2]. Besides, in [3], the IC50 is 22.4 nM. The inhibition entry in [4] is “inactive”.

Usually GI50 stands for the concentration at which growth is held to half of that of the control. Broadly, the IC50 is the concentration needed to halve the response being measured. As a reminder, the inhibition is the percentage by which the read-out fell short of the control.
